The source of these data is ChEMBL document CHEMBL5335820, “Novel quinolinepiperazinyl-aryltetrazoles targeting the blood stage of Plasmodium falciparum” (RSC Med Chem, 2024).

Active and inactive are the calls of the source. No cut-off for these calls is given here.

Data set [1] relates to Plasmodium falciparum. In words: Antiplasmodial activity against chloroquine resistant Plasmodium falciparum INDO infected in human erythrocytes assessed as inhibition of parasite growth incubated for 72 hrs by SYBR green I staining based fluorescence plate reader analysis. Type of data set: functional, organism-based. The settings on record: Erythrocyte. The essentials: (§1)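 Pf3D7 or PfINDO was cultured in O+ human erythrocytes at 37 °C under 5% O2/5% CO2/90% N2 and ring-synchronised with 5% sorbitol. Cultures were exposed to 0–100 μM in triplicate for 72 h, with final DMSO 0.4%. After SYBR Green I lysis buffer (1 h, dark, 37 °C), fluorescence was read at 485/530 nm. Chloroquine-well counts were subtracted as background, and IC50 was obtained by non-linear regression.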

For data set [2], the system named is Plasmodium falciparum. The experiment in a line: Antimalarial activity against chloroquine resistant late schizont Plasmodium falciparum INDO infected in human erythrocytes assessed as inhibition of parasite growth incubated for 12 hrs. The data set is classed as functional, organism-based. The settings on record: Erythrocyte. The essentials: (§2)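 PfINDO cultures were staged at 0–6 h (rings), 18–22 h (trophozoites), 30–34 h (early schizonts) and 40–44 h (late schizonts) post-invasion. Each was exposed to varying concentrations for 12 h, washed free of compound by centrifugation, and grown 48 h in drug-free medium. IC50 came from growth curves, with untreated culture as 100% and chloroquine-treated culture as 0% growth.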

A short description of data set [3]: Resistance index, ratio of IC50 of chloroquine resistant Plasmodium falciparum INDO to chloroquine sensitive Plasmodium falciparum 3D7. The data set is classed as functional. The gist of the method: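 Resistance index = IC50 against PfINDO / IC50 against Pf3D7. Both IC50s came from 72 h SYBR Green I assays.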
The nature of data set [4]: Toxicity in mouse assessed as death at 100 mg/kg, po measured after 45 mins. The data set is classed as organism-based. The settings on record: in vivo, 0.75 h. The essentials: (§3)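 Acute oral toxicity per OECD 423. Mice were fasted 4 h, given a single 100 mg/kg oral dose, and observed for 45 min for signs of acute toxicity, compared with untreated controls.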
Data set [5] has as its system Plasmodium falciparum. The experiment in a line: Antiplasmodial activity against chloroquine resistant ring-stage Plasmodium falciparum INDO infected in human erythrocytes assessed as inhibition of parasite growth incubated for 12 hrs. The data set is classed as functional, organism-based. The settings on record: Erythrocyte. The gist of the method: as §2
Data set [6] in a line: Toxicity in mouse assessed as change in temperature at 100 mg/kg, po measured after 45 mins. Type of data set: organism-based. As to conditions: in vivo, 0.75 h. The gist of the method:
as §3

Data set [7] is described as follows: Binding affinity to Plasmodium falciparum GAP50 assessed as equilibrium dissociation constant by SPR analysis. The gist of the method:
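GAP50 at 50 μg ml−1 in 10 mM acetate pH 4.5 was amine-coupled (EDC/NHS) onto a CM5 chip. Analytes at several concentrations in 5% DMSO/1× PBS; association 60 s, dissociation 120 s, flow 30 μl min−1. Regeneration with 10 mM glycine pH 3.0 for 30 s. Sensorgrams fitted to a 1:1 Langmuir model giving ka, kd and KD.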

The test system of data set [8] is Plasmodium falciparum. In words: Antiplasmodial activity against chloroquine resistant early ring stage Plasmodium falciparum INDO infected in human erythrocytes assessed as reduction in parasite growth at 10 times IC50 concentration preincubated for 6 hrs followed by media replacement without compound for 66 hrs and measured after 72 hrs by Giemsa-staining based analysis. Type of data set: functional, organism-based. The settings on record: Erythrocyte. The essentials:
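Ring-stage survival assay. PfCam3.1R539T or PfINDO rings (0–3 h post-invasion), 1% parasitemia, 2% haematocrit, were exposed to 10× IC50 for 6 h. Compound was removed by three PBS washes, then cultures were grown 66 h in fresh medium. At 72 h, stage progression was assessed on Giemsa smears and revival by SYBR Green I lysis. Triplicate biological samples.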

The test system of data set [9] is Plasmodium falciparum. In words: Antimalarial activity against chloroquine resistant early schizont Plasmodium falciparum INDO infected in human erythrocytes assessed as inhibition of parasite growth incubated for 12 hrs. The data set is classed as functional, organism-based. As to conditions: Erythrocyte. The gist of the method: as §2
Data set [10] deals with Plasmodium berghei. In words: Antimalarial activity against Plasmodium berghei ANKA infected in mouse model of malaria assessed as reduction in parasite infection by measuring median survival at 100 mg/kg, po. Type of data set: functional.
Data set [11] in a line: Selectivity index, ratio of CC50 for human HEK293 cells to IC50 of chloroquine resistant Plasmodium falciparum INDO infected in human erythrocytes. Type of data set: toxicity, cell-based. As to conditions: read-out: Ratio CC50/IC50. The gist of the method:
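Selectivity index = CC50 / PfINDO IC50. CC50 came from MTT assays: 10^4 HEK293 or HUH7 cells per well, seeded overnight and exposed to 0–100 μM for 24 h, then MTT for 4 h at 37 °C with formazan dissolved in DMSO and read at A570. Controls were 0.8% DMSO (full growth) and 10% DMSO (zero growth).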

Data set [12] can be described thus: Toxicity in mouse assessed as changes in skin at 100 mg/kg, po measured after 45 mins. The data set is classed as organism-based. The settings on record: in vivo, 0.75 h. The gist of the method: as §3
Data set [13] is described as follows: Toxicity in mouse assessed as change in body weight at 100 mg/kg, po measured after 45 mins. Type of data set: organism-based. The settings on record: in vivo, 0.75 h. The essentials:
as §3

The test system of data set [14] is Plasmodium falciparum. The experiment in a line: Antiplasmodial activity against chloroquine resistant Plasmodium falciparum INDO trophozoites infected in human erythrocytes assessed as increase in reactive oxygen species level at 2 times IC50 concentration incubated for 8 hrs by H2DCFDA staining based fluorescence analysis. Type of data set: functional, organism-based. As to conditions: Erythrocyte. The gist of the method:
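PfINDO trophozoites (24–28 h post-invasion), 2% parasitemia, 2% haematocrit, were loaded with CM-H2DCFDA (5 μM, 30 min) and washed with PBS. They were then treated at 2× IC50 for 8 h, and DCF fluorescence was read at 530 nm. Controls were 100 μM H2O2 (positive) and 0.4% DMSO (negative). Triplicate biological samples.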

In data set [15] the test system is Plasmodium falciparum. The experiment in a line: Binding affinity to Plasmodium falciparum GAP50 assessed as association constant by SPR analysis. The essentials:
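SPR: GAP50 at 50 μg/ml in 10 mM acetate pH 4.5 was immobilised on a CM5 chip by EDC/NHS coupling. Analytes were run in 5% DMSO/PBS at 30 μl/min, with 60 s association and 120 s dissociation. The chip was regenerated with 10 mM glycine pH 3.0 for 30 s. Fits used a 1:1 Langmuir model.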

Data set [16] deals with Plasmodium falciparum. In words: Antimalarial activity against chloroquine resistant trophozoites-stage Plasmodium falciparum INDO infected in human erythrocytes assessed as inhibition of parasite growth incubated for 12 hrs. The settings on record: Erythrocyte. Type of data set: functional, organism-based. The essentials: as §2
Data set [17] deals with Plasmodium falciparum. The experiment in a line: Additive antiplasmodial activity against multidrug-resistant Plasmodium falciparum Cam3.1R539T infected in human erythrocytes at 8 times IC50 concentration incubated for 72 hrs in presence of artemisinin by SYBR green I staining based fluorescence assay. The settings on record: Erythrocyte. The data set is classed as functional, organism-based. The gist of the method:
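P. falciparum Cam3.1R539T in O+ human erythrocytes, 1% parasitemia, 2% haematocrit. 8× IC50 stocks of test compound and standard drug were mixed at molar ratios 4:1, 3:2, 2:3 and 1:4, then serially diluted two-fold. Plates were incubated 72 h at 37 °C and read by SYBR Green I lysis. Controls were 0.4% DMSO (100% growth) and 4 μM chloroquine (0% growth). ΣFIC = FICA + FICB; <1 synergistic, 1.0–2.0 additive, >2.0 antagonistic.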

A short description of data set [18]: Toxicity in mouse assessed as effect on eye colour at 100 mg/kg, po measured after 45 mins. The data set is classed as organism-based. As to conditions: in vivo, 0.75 h. The essentials:
as §3

Data set [19] in a line: Toxicity in mouse assessed as effect on water intake at 100 mg/kg, po measured after 45 mins. Type of data set: organism-based. As to conditions: in vivo, 0.75 h. The essentials:
as §3

Data set [20] deals with Plasmodium falciparum. The experiment in a line: Antiplasmodial activity against chloroquine sensitive Plasmodium falciparum 3D7 infected in human erythrocytes assessed as inhibition of parasite growth incubated for 72 hrs by SYBR green I staining based fluorescence plate reader analysis. The data set is classed as functional, organism-based. The settings on record: 3D7, Erythrocyte. The essentials: as §1

Data set [21] in a line: Toxicity in mouse assessed as sedation at 100 mg/kg, po measured after 45 mins. As to conditions: in vivo, 0.75 h. Type of data set: organism-based. The gist of the method: as §3

With `O=C(Cn1nnc(-c2cccc([N+](=O)[O-])c2)n1)N1CCN(c2ccnc3cc(Cl)ccc23)CC1`, the IC50 in data set [1] is 1790 nM; in data set [2] it was 7100 nM; in data set [5], 7510 nM; in data set [9] it was 2150 nM; in data set [16], 2720 nM; in data set [20] it was 2230 nM. Further, the Ratio IC50 in [3] came out at 0.8. The Activity result in [4], in data set [6], in data set [12], in data set [13], in data set [18] and in data set [19] was “Non-Toxic” each time. Further, in [21], the Activity entry was “Non-Toxic”. For the same molecule, in [7], the Kd is < 100000 nM. Also, in [8], the outcome was inactive. Also, in [10], the Survival was determined as 22 days. Also, the selectivity ratio in [11] is 223. Besides, the outcome in [14] and in data set [17] was Active. Further, the Ka in [15] worked out at 1920 M⁻¹ s⁻¹.

With `Clc1ccc2c(N3CCN(CCCn4nnc(-c5ccc(Br)cc5)n4)CC3)ccnc2c1`, the IC50 in [1] came out at 2250 nM; in data set [2], 1500 nM; in data set [5] it was 2270 nM; in data set [9], 2810 nM; in [16], 2160 nM; in data set [20], 1850 nM. For the same molecule, the Ratio IC50 in [3] worked out at 1.21. For the same molecule, the Activity result in data set [4], in data set [6], in data set [12], in data set [13], in [18] and in [19] was “Non-Toxic” each time. Moreover, the Activity entry in data set [21] is recorded as “Non-Toxic”. Besides, the Kd in [7] is < 100000 nM. Also, the outcome in [8] was inactive. The Survival in data set [10] turned out to be 28 days. Moreover, the selectivity ratio in data set [11] is 178. The result in data set [14] and in data set [17] was Active. The Ka in [15] turned out to be 2610 M⁻¹ s⁻¹.
